Activity calls are given as the source filed them. The rule behind the calls is not given here.

Drawing on ChEMBL document CHEMBL3286371, “wALADin benzimidazoles differentially modulate the function of porphobilinogen synthase orthologs” (J Med Chem, 2014), this text covers Smax, inhibition and IC50 for 10 compounds.

The subject of assay [1] is Toxoplasma gondii. In words: Stimulation of Toxoplasma gondii recombinant PBGS using 5-ALA as substrate at […].
Assay [2] concerns Toxoplasma gondii. Briefly: Inhibition of Toxoplasma gondii recombinant PBGS using 5-ALA as substrate at […].
The target of assay [3] is Delta-aminolevulinic acid dehydratase (Yersinia enterocolitica W22703) (UniProt F4MUJ9). Briefly: Stimulation of Yersinia enterocolitica recombinant PBGS expressed in Escherichia coli using 5-ALA as substrate at […].
Assay [4] shares this target. In words: Inhibition of Yersinia enterocolitica recombinant PBGS expressed in Escherichia coli using 5-ALA as substrate at […].
Assay [5] deals with Delta-aminolevulinic acid dehydratase (Pseudomonas aeruginosa (strain ATCC 15692 / PAO1 / 1C / PRS 101 / LMG12228)) (UniProt Q59643). Briefly: Stimulation of Pseudomonas aeruginosa PAO1 recombinant PBGS using 5-ALA as substrate at […].
For assay [6] the target is unchanged. Briefly: Inhibition of Pseudomonas aeruginosa PAO1 recombinant PBGS using 5-ALA as substrate at […].
The target in assay [7] is T1, Delta-aminolevulinic acid dehydratase (Homo sapiens, UniProt P13716).
T1 sequence (P13716 whole entry): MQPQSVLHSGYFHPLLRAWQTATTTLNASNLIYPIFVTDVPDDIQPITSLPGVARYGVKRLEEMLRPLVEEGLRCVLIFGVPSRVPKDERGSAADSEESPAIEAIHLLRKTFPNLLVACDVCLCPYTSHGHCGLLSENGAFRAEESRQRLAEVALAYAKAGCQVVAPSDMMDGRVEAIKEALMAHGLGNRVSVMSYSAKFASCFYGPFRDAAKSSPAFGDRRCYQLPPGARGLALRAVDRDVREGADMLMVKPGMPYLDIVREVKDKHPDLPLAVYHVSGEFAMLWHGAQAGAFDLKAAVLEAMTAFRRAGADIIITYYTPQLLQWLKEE
Briefly: Inhibition of human PBGS using 5-ALA as substrate.

The target in assay [8] is T2, Delta-aminolevulinic acid dehydratase (Wolbachia sp. subsp. Brugia malayi (strain TRS), UniProt Q5GSR3).
T2 sequence (Q5GSR3 whole entry): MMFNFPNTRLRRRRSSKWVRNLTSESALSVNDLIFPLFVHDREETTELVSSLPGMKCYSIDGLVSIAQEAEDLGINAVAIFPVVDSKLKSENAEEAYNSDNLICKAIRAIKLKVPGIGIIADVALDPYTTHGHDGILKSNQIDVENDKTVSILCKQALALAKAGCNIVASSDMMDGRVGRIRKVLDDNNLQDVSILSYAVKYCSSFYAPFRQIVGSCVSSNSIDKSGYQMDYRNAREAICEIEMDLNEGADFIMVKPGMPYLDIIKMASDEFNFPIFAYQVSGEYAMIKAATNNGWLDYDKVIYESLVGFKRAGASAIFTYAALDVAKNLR
In words: Inhibition of C-terminal His-tagged Wolbachia PBGS using 5-ALA as substrate.

Assay [9] addresses T3, Delta-aminolevulinic acid dehydratase (Escherichia coli (strain K12)) (UniProt P0ACB2).
T3 sequence (whole entry): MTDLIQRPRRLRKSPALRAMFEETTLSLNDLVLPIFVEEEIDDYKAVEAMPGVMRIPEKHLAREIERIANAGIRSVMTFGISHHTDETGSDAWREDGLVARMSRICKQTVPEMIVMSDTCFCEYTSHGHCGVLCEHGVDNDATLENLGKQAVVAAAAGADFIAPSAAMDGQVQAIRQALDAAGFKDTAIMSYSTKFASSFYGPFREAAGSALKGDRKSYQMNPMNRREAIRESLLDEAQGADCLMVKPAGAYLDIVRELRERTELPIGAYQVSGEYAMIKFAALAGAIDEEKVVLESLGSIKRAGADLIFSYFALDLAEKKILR
In words: Inhibition of Escherichia coli recombinant PBGS using 5-ALA as substrate at […].

The target in assay [10] is T4, Delta-aminolevulinic acid dehydratase (Drosophila melanogaster, UniProt Q9VTV9).
T4 sequence (Q9VTV9 whole entry): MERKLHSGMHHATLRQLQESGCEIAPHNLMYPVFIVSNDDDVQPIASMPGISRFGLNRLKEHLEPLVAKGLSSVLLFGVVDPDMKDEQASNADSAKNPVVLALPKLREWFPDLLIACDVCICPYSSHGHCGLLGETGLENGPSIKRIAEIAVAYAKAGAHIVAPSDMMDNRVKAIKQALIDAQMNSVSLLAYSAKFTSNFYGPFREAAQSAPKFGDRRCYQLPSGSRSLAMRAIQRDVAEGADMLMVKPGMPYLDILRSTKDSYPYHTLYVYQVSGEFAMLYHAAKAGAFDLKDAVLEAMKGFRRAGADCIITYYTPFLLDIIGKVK
In words: Inhibition of Drosophila melanogaster recombinant PBGS using 5-ALA as substrate.

Assay [11] concerns the target T3, Delta-aminolevulinic acid dehydratase (Escherichia coli (strain K12)). In words: Stimulation of Escherichia coli recombinant PBGS using 5-ALA as substrate at […].
Assay [12] concerns the target T5, Delta-aminolevulinic acid dehydratase, chloroplastic (Pisum sativum, UniProt P30124).
T5 sequence (P30124 whole entry): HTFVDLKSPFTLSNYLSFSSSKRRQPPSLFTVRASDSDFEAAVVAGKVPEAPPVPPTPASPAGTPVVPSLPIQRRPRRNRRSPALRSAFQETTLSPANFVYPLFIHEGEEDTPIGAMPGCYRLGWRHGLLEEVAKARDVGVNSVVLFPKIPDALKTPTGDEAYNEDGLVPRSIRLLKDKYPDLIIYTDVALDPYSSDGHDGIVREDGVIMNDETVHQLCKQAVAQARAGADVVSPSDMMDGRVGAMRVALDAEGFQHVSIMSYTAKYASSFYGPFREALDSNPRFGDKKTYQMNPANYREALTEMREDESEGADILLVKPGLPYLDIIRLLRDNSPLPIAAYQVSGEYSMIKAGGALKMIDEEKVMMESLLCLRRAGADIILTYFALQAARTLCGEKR
In words: Inhibition of Pisum sativum PBGS using 5-ALA as substrate. On the set-up: species or system Lathyrus oleraceus. The method, boiled down:
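Pea (P. sativum) PBGS at 300 nM subunit in 100 mM BTP-HCl pH 8.5 with 1 mM MgCl2, 5 mM DTT and 0.2 mM 5-ALA, 15 min at 36 °C. Porphobilinogen detected with Ehrlich's reagent. Activity normalized to 6.7% DMSO control as 100%. IC50 from variable-slope normalized-response fit.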

Chain of Delta-aminolevulinic acid dehydratase (Pseudomonas aeruginosa (strain ATCC 15692 / PAO1 / 1C / PRS 101 / LMG12228)) (Q59643 whole entry): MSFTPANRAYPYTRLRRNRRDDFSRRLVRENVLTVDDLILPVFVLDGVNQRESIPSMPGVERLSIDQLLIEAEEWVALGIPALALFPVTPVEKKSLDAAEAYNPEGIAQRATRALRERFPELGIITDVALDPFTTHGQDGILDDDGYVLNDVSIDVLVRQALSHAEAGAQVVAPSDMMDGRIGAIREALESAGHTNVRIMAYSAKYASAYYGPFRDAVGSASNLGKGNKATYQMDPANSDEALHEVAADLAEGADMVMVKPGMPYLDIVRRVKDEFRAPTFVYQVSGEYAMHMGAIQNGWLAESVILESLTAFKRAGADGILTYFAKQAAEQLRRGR
Chain of Delta-aminolevulinic acid dehydratase (Yersinia enterocolitica W22703) (F4MUJ9 as listed by the source): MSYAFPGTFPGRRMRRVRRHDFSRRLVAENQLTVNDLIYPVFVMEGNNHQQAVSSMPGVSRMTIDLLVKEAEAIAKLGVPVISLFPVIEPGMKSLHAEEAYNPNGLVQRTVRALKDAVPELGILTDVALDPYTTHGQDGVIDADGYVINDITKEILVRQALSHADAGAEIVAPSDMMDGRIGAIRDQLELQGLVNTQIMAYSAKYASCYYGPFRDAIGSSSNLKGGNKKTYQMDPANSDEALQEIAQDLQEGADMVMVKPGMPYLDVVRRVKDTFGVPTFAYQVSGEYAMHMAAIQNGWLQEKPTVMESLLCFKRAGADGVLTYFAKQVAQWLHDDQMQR

Consider `Cc1cccc(Cn2cnc3cc(C(=O)O)ccc32)c1`, for which the Smax (with Toxoplasma gondii [1]; in assay [3]; in [5]; in assay [11]) was 100% in each case. For the same compound, the inhibition entry (in the assay with Toxoplasma gondii [2]; in assay [4]; in assay [6]; in assay [9]) was “inactive” throughout. Moreover, the IC50 amounted to 222 µM in [7], 134 µM in assay [8], 371 µM in assay [10] and 95.9 µM in assay [12].

On to `O=C(O)c1ccc2c(c1)ncn2Cc1ccc(C(F)(F)F)cc1`, for which the Smax (in the assay with Toxoplasma gondii [1]; in assay [3]; in assay [5]; in assay [11]) was 100% in each case. The inhibition entry (in the assay with Toxoplasma gondii [2]; in assay [4]; in [6]; in assay [9]) was “inactive” in each case. Further, the IC50 in [7] stood at 173 µM; in [8], 87.7 µM; in assay [10] it was 620 µM; in [12], 43.1 µM.

As for `Cn1cnc2cc(C(=O)O)ccc21`, the Smax (in the assay with Toxoplasma gondii [1]; in [3]; in assay [5]; in assay [11]) was 100% in each case. The inhibition entry (in the assay with Toxoplasma gondii [2]; in assay [4]; in assay [6]; in [9]) was “inactive” throughout. Also, the IC50 in assay [10] is above 1000 µM; in assay [12], 257 µM.

As for `COc1cccc(Cn2cnc3cc(C(=O)O)ccc32)c1`, the Smax (with Toxoplasma gondii [1]; in [3]; in assay [5]; in [11]) was 100% each time. Further, the inhibition entry (with Toxoplasma gondii [2]; in [4]; in [6]; in [9]) was “inactive” each time. Besides, the IC50 was 156 µM in assay [7], 205 µM in assay [8], 370 µM in assay [10] and 155 µM in assay [12].

`O=C(O)c1ccc2[nH]c(CCNC(=O)c3cccs3)nc2c1`: the Smax (in the assay with Toxoplasma gondii [1]; in assay [3]; in assay [5]; in [11]) was 100% each time. Also, the inhibition result (in the assay on Toxoplasma gondii [2]; in [4]; in [6]; in [9]) was “inactive” throughout. Moreover, the results for the IC50 in assay [8], in [10] and in assay [12] were 500 µM, 448 µM and 114 µM, respectively.

Consider `O=C(O)c1ccc2c(c1)ncn2Cc1ccccc1`, for which the Smax (with Toxoplasma gondii [1]; in assay [3]; in assay [5]; in assay [11]) was 100% each time. Also, the inhibition result (with Toxoplasma gondii [2]; in assay [4]; in assay [6]; in assay [9]) was “inactive” in each case. In addition, the IC50 in [7] turned out to be 213 µM; in [8] it was 197 µM; in [10], 1030 µM; in assay [12] it was 182 µM.

Turning to `O=C(NCCc1nc2cccc(C(=O)O)c2n1Cc1cccc(C(F)(F)F)c1)c1cccs1`, the Smax with Toxoplasma gondii [1] was determined as 113%; in assay [3], 118%; in [5], 100%; in assay [11], 100%. For the same compound, the inhibition result in assay [6] and in assay [9] was “inactive” throughout. Moreover, the 50% inhibitory concentration (IC50) in [8] was 164 µM; in assay [10] it was above 1000 µM; in assay [12], above 500 µM.

Regarding `O=C(O)c1ccc2nc(CCNC(=O)c3cccs3)n(Cc3cccc(C(F)(F)F)c3)c2c1`, the Smax in assay [3] turned out to be 131%; in assay [5], 100%; in assay [11], 100%. Moreover, the inhibition result in assay [6] and in [9] was “inactive” each time. Further, the concentration for half-maximal inhibition (IC50) was found to be 317 µM in assay [8], 257 µM in assay [10] and 89 µM in [12].

Take `O=C(O)c1ccc2c(c1)ncn2Cc1ccccc1C(F)(F)F`: the Smax (in the assay on Toxoplasma gondii [1]; in assay [3]; in assay [5]; in assay [11]) was 100% in each case. Also, the inhibition result (with Toxoplasma gondii [2]; in assay [4]; in assay [6]; in assay [9]) was “inactive” each time. In addition, the IC50 was 145 µM in [7], 293 µM in [8], above 1000 µM in [10] and 64.3 µM in [12].

Consider `O=C(O)c1ccc2[nH]cnc2c1`, for which the Smax (in the assay with Toxoplasma gondii [1]; in [3]; in assay [5]; in [11]) was 100% each time. Moreover, the inhibition result (with Toxoplasma gondii [2]; in assay [4]; in [6]; in [9]) was “inactive” each time. The IC50 in assay [7] was 511 µM; in assay [8], 500 µM; in [10], above 1000 µM; in assay [12] it was above 500 µM.
